The text below walks through data of ChEMBL document CHEMBL4038305, “Benzoxaborole Antimalarial Agents. Part 5. Lead Optimization of Novel Amide Pyrazinyloxy Benzoxaboroles and Identification of a Preclinical Candidate” (J Med Chem, 2017).

Data set [1] concerns Plasmodium berghei. As to the kind of experiment: Antimalarial activity against Plasmodium berghei infected in Swiss Webster mouse assessed as mouse survival rate at 100 mg/kg administered once daily via oral gavage for 4 consecutive days beginning 1 hr after infection measured on day 16 post infection relative to control. Type of data set: functional. The essentials: (§1)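 Mice given an intraperitoneal injection of P. berghei-infected erythrocytes taken from a previously infected animal. Oral dosing once daily for 4 consecutive days, starting 1 h after infection. Vehicle: polyethylene glycol 300/propylene glycol/water (weight ratio 55/25/20). Percent survival recorded daily from day 4 to day 20. Chloroquine 30 mg/kg and vehicle-only groups served as controls.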

The subject of data set [2] is Plasmodium berghei. The experiment in a line: Antimalarial activity against Plasmodium berghei infected in Swiss Webster mouse assessed as mouse survival rate at 11 mg/kg administered once daily via oral gavage for 4 consecutive days beginning 1 hr after infection measured on day 14 post infection relative to control. Type of data set: functional. A digest of the protocol: as §1

Data set [3] has as its system Plasmodium berghei. As to the kind of experiment: Antimalarial activity against Plasmodium berghei infected in Swiss Webster mouse assessed as mouse survival rate at 1.1 mg/kg administered once daily via oral gavage for 4 consecutive days beginning 1 hr after infection measured on day 6 post infection relative to control. Type of data set: functional. A digest of the protocol:
as §1

Data set [4] has as its system Plasmodium berghei. The experiment in a line: Antimalarial activity against Plasmodium berghei infected in Swiss Webster mouse assessed as mouse survival rate at 0.3 mg/kg administered once daily via oral gavage for 4 consecutive days beginning 1 hr after infection measured on day 8 post infection relative to control. Type of data set: functional. A digest of the protocol:
as §1

Data set [5] deals with Plasmodium berghei. As to the kind of experiment: Antimalarial activity against Plasmodium berghei infected in Swiss Webster mouse assessed as mouse survival rate at 200 mg/kg administered once daily via oral gavage for 4 consecutive days beginning 1 hr after infection measured on day 17 post infection relative to control. Type of data set: functional. A digest of the protocol:
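P. berghei-infected erythrocytes taken from a previously infected mouse were injected intraperitoneally. Oral dosing, once daily for 4 consecutive days, began 1 h after infection, in polyethylene glycol 300/propylene glycol/water (55/25/20 by weight). Chloroquine at 30 mg/kg was the positive control, with a vehicle-only group. Percent survival was recorded daily from day 4 to day 20.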

The subject of data set [6] is Plasmodium berghei. The experiment in a line: Antimalarial activity against Plasmodium berghei infected in Swiss Webster mouse assessed as mouse survival rate at 100 mg/kg administered once daily via oral gavage for 4 consecutive days beginning 1 hr after infection measured from day 16 to day 19 post infection relative to control. Type of data set: functional. A digest of the protocol:
as §1

Data set [7] relates to Escherichia coli. The experiment in a line: Genotoxicity in Escherichia coli WP2uvrA assessed as number of revertants per plate at 150 ug/plate in presence of rat liver S9 fraction by Ames test (reference value: 42 +/- 6). Type of data set: toxicity.
The subject of data set [8] is Salmonella typhimurium. As to the kind of experiment: Genotoxicity in Salmonella typhimurium TA1537 assessed as number of revertants per plate at 5 ug/plate in presence of rat liver S9 fraction by Ames test (reference value: 11 +/- 4). Type of data set: toxicity. Conditions: salmonella enterica subsp. enterica serovar typhimurium.
For data set [9], the system named is Escherichia coli. The experiment in a line: Genotoxicity in Escherichia coli WP2uvrA assessed as number of revertants per plate at 1.5 ug/plate in absence of rat liver S9 fraction by Ames test (reference value: 45 +/- 9). Type of data set: toxicity.
Data set [10] relates to Lymphocyte. As to the kind of experiment: Genotoxicity in human lymphocytes assessed as increase in frequency of micronucleated cells at 355.15 ug/mL after 28 hrs in absence of rat liver S9 fraction by micronucleus assay (reference value: 0.74%). Type of data set: toxicity, cell-based.
Data set [11] concerns Salmonella typhimurium. The experiment in a line: Genotoxicity in Salmonella typhimurium TA100 assessed as number of revertants per plate at 15 ug/plate in absence of rat liver S9 fraction by Ames test (reference value: 154 +/- 9). Type of data set: toxicity. The settings on record: salmonella enterica subsp. enterica serovar typhimurium.
Data set [12] deals with Salmonella typhimurium. As to the kind of experiment: Genotoxicity in Salmonella typhimurium TA98 assessed as number of revertants per plate at 150 ug/plate in presence of rat liver S9 fraction by Ames test (reference value: 19 +/- 8). Type of data set: toxicity. The settings on record: salmonella enterica subsp. enterica serovar typhimurium.
Data set [13] relates to Lymphocyte. As to the kind of experiment: Genotoxicity in human lymphocytes assessed as replication index at 160 ug/mL after 28 hrs in absence of rat liver S9 fraction by micronucleus assay relative to control. Type of data set: toxicity, cell-based. A digest of the protocol:
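Human lymphocytes exposed for 3 h with or without rat liver S9, or 28 h without S9, with 1% DMSO as vehicle control. Replication index = (binucleated + 2 × multinucleated cells)/total cells. Cytotoxicity (%) = 100 − (RI treated/RI vehicle) × 100.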

The test system of data set [14] is Salmonella typhimurium. As to the kind of experiment: Genotoxicity in Salmonella typhimurium TA1535 assessed as number of revertants per plate at 500 ug/plate in absence of rat liver S9 fraction by Ames test (reference value: 10 +/- 3). Type of data set: toxicity. Conditions: salmonella enterica subsp. enterica serovar typhimurium.
Data set [15] concerns Salmonella typhimurium. As to the kind of experiment: Genotoxicity in Salmonella typhimurium TA98 assessed as number of revertants per plate at 1.5 ug/plate in presence of rat liver S9 fraction by Ames test (reference value: 19 +/- 8). Type of data set: toxicity. The settings on record: salmonella enterica subsp. enterica serovar typhimurium.
In data set [16] the test system is Salmonella typhimurium. As to the kind of experiment: Genotoxicity in Salmonella typhimurium TA1535 assessed as number of revertants per plate at 15 ug/plate in absence of rat liver S9 fraction by Ames test (reference value: 10 +/- 3). The settings on record: salmonella enterica subsp. enterica serovar typhimurium. Type of data set: toxicity.
Data set [17] deals with Salmonella typhimurium. As to the kind of experiment: Genotoxicity in Salmonella typhimurium TA100 assessed as number of revertants per plate at 15 ug/plate in presence of rat liver S9 fraction by Ames test (reference value: 141 +/- 1). Type of data set: toxicity. Conditions: salmonella enterica subsp. enterica serovar typhimurium.
In data set [18] the test system is Salmonella typhimurium. As to the kind of experiment: Genotoxicity in Salmonella typhimurium TA1537 assessed as number of revertants per plate at 500 ug/plate in presence of rat liver S9 fraction by Ames test (reference value: 11 +/- 4). Conditions: salmonella enterica subsp. enterica serovar typhimurium. Type of data set: toxicity.
Data set [19] concerns Salmonella typhimurium. As to the kind of experiment: Genotoxicity in Salmonella typhimurium TA100 assessed as number of revertants per plate at 50 ug/plate in presence of rat liver S9 fraction by Ames test (reference value: 141 +/- 1). Type of data set: toxicity. Conditions: salmonella enterica subsp. enterica serovar typhimurium.
The subject of data set [20] is Escherichia coli. As to the kind of experiment: Genotoxicity in Escherichia coli WP2uvrA assessed as number of revertants per plate at 15 ug/plate in presence of rat liver S9 fraction by Ames test (reference value: 42 +/- 6). Type of data set: toxicity.
For data set [21], the system named is Plasmodium falciparum. As to the kind of experiment: Antimalarial activity against intraerythrocytic stage of Plasmodium falciparum assessed as time required to clear 99.9% of initial parasite population at 30 times IC50 preincubated for 24 hrs followed by [3H]-hypoxanthine addition measured after 24 hrs by scintillation counting method. Type of data set: functional. The essentials:
(§2)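 In vitro P. falciparum parasite reduction ratio assay run at 10×, 30× and 100× IC50. Derived parameters: lag phase (time to maximal killing), PRR (parasites killed per life cycle) and PCT99.9% (time to clear 99.9% of the initial parasite population).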

Data set [22] concerns Lymphocyte. As to the kind of experiment: Genotoxicity in human lymphocytes assessed as increase in frequency of micronucleated cells at 80 ug/mL after 3 hrs in presence of rat liver S9 fraction by micronucleus assay (reference value: 0.63%). The settings on record: s9, 3 h. Type of data set: toxicity, cell-based.
Data set [23] concerns Salmonella typhimurium. The experiment in a line: Genotoxicity in Salmonella typhimurium TA98 assessed as number of revertants per plate at 1.5 ug/plate in absence of rat liver S9 fraction by Ames test (reference value: 14 +/- 6). Type of data set: toxicity. The settings on record: salmonella enterica subsp. enterica serovar typhimurium.
The next data set relates to Rattus norvegicus. As to the kind of experiment: Genotoxicity in rat assessed as change in polychromatic erythrocytes in bone marrow at 2000 mg/kg administered via oral gavage measured after 24 hrs post dose by micronucleus assay relative to control. Type of data set: toxicity, organism-based. The settings on record: in vivo.
For data set [24], the system named is Plasmodium falciparum. The experiment in a line: Antimalarial activity against intraerythrocytic stage of Plasmodium falciparum assessed as time required for maximal killing effect at 10 times IC50 preincubated for 24 hrs followed by [3H]-hypoxanthine addition measured after 24 hrs by scintillation counting method. Type of data set: functional. A digest of the protocol: as §2

Data set [25] relates to Escherichia coli. The experiment in a line: Genotoxicity in Escherichia coli WP2uvrA assessed as number of revertants per plate at 500 ug/plate in absence of rat liver S9 fraction by Ames test (reference value: 45 +/- 9). Type of data set: toxicity.
The subject of data set [26] is Salmonella typhimurium. As to the kind of experiment: Genotoxicity in Salmonella typhimurium TA1537 assessed as number of revertants per plate at 500 ug/plate in absence of rat liver S9 fraction by Ames test (reference value: 19 +/- 9). Type of data set: toxicity. Conditions: salmonella enterica subsp. enterica serovar typhimurium.

Regarding `Cc1c(Oc2cnc(C(=O)N3CC(O)(C(C)C)C3)cn2)ccc2c1B(O)OC2`, in the data set with Plasmodium berghei [1], the survival at 100 mg/kg came to 100%. Besides, the survival at 11 mg/kg in the data set on Plasmodium berghei [2] worked out at 0%. Further, in the data set with Plasmodium berghei [3], the survival at 1.1 mg/kg stood at 100%.

In the case of `Cc1c(Oc2cnc(C(=O)NC(C)CO)cn2)ccc2c1B(O)OC2` (stereo not given), in the data set on Plasmodium berghei [4], the survival at 0.3 mg/kg came out at 0%.

As to `CCCC1(O)CN(C(=O)c2cnc(Oc3ccc4c(c3C)B(O)OC4)cn2)C1`, the survival at 200 mg/kg in the data set on Plasmodium berghei [5] came out at 0%. Further, the survival at 100 mg/kg with Plasmodium berghei [6] worked out at 20%.

Consider `Cc1c(Oc2cnc(C(=O)N3CC(C)(O)C3)cn2)ccc2c1B(O)OC2`, for which the Activity in the data set with Escherichia coli [7] amounted to 53; with Salmonella typhimurium [8] it was 22; in the data set on Escherichia coli [9] it was 40; in the data set on Lymphocyte [10], 0.95%; with Salmonella typhimurium [11], 126; with Salmonella typhimurium [12] it was 10. Moreover, the Activity was determined as 13% with Lymphocyte [13]; 5 in the data set on Salmonella typhimurium [14]; 20 in the data set on Salmonella typhimurium [15]; 13 in the data set with Salmonella typhimurium [16]; 149 in the data set with Salmonella typhimurium [17]; 17 with Salmonella typhimurium [18]. Also, the Activity in the data set on Salmonella typhimurium [19] was 136; with Escherichia coli [20], 50; in the data set on Lymphocyte [22] it was 0.74%; in the data set with Salmonella typhimurium [23], 15; in the data set on Rattus norvegicus, -4%; in the data set with Escherichia coli [25], 55. Also, in the data set on Salmonella typhimurium [26], the Activity is 14. Also, the survival at 100 mg/kg with Plasmodium berghei [1] turned out to be 60%. Moreover, the T99.9% in the data set with Plasmodium falciparum [21] is 30 h. The Time with Plasmodium falciparum [24] came out at 0 h.

Consider `Cc1c(Oc2cnc(C(=O)N3CC(O)(C(F)(F)F)C3)cn2)ccc2c1B(O)OC2`, for which the survival at 100 mg/kg in the data set with Plasmodium berghei [6] stood at 100%. Also, the survival at 1.1 mg/kg with Plasmodium berghei [3] was 100%.
